# Results from different studies.
# Protocols differ between the studies behind these lines.
# DHFR: Dihydrofolate reductase (DHFR, Homo sapiens, UniProt P00374)
# Aldo-keto reductase family 1 member B1: Aldo-keto reductase family 1 member B1 (Bos taurus, UniProt P16116)
# FAAH: Fatty-acid amide hydrolase 1 (FAAH, Homo sapiens, UniProt O00519)
# FLT3: Receptor-type tyrosine-protein kinase FLT3 (FLT3, Homo sapiens, UniProt P36888)
# HTR2C: 5-hydroxytryptamine receptor 2C (HTR2C, Homo sapiens, UniProt P28335)
# CAMK2A: Calcium/calmodulin-dependent protein kinase type II subunit alpha (CAMK2A, Homo sapiens, UniProt Q9UQM7)
SMILES,target,effect on,mode,method,setting,IC50
Clc1ccc(Cn2c(-c3ccc(Cl)cc3)nc3ccccc32)cc1,DHFR,enzyme activity,inhibitor,,,10.6 µM
C/C(=N/N=c1/scc(-c2ccc(Br)cc2)n1-c1c(C)cccc1C)c1ccc2c(c1)OCCO2,Aldo-keto reductase family 1 member B1,enzyme activity,inhibitor,absorbance,,3.14 µM
O=C(Oc1nsnc1N1CCc2ccccc2C1)N1CCCCC1,FAAH,enzyme activity,inhibitor,,cell membranes,0.017 µM
CCCCNc1ccnc(Nc2cccc(-c3cccnc3)c2)n1,FLT3,enzyme activity,inhibitor,,,0.123 µM
CCN(CC)CCCC[C@H](NC(=O)[C@H](CC(C)C)NC(=O)[C@H](C)NC(=O)[C@H](Cc1ccccc1)NC(=O)c1ccc(C(C)(C)C)cc1)C(=O)N[C@@H](CO)C(=O)OC,"Chromodomain Y-like protein 2 (CDYL2, Homo sapiens, UniProt Q8N8U2)",ligand displacement,,TR-FRET,,0.085 µM
CCCC[C@@H](C(=O)N[C@@H](CC(=O)O)C(=O)N(C)[C@@H](Cc1ccccc1)C(N)=O)N(C)C(=O)[C@H](Cc1c[nH]c2ccccc12)NC(=O)CNC(=O)[C@H](Cc1ccc(O)cc1)NC(=O)[C@H](C)NC(=O)[C@@H](CCC(=O)O)NC(=O)CN1CCN(CC(=O)O)CCN(CC(=O)O)CCN(CC(=O)O)CC1,"Gastrin/cholecystokinin type B receptor (CCKBR, Homo sapiens, UniProt P32239)",ligand displacement,,radioligand,,0.00498 µM
N[C@H](Cc1c[nH]c2ccccc12)C(=O)O,DHFR,enzyme activity,inhibitor,,,2000 µM
O=C(Oc1nsnc1N1CCC(c2ccccc2)CC1)N1CCCCC1,FAAH,enzyme activity,inhibitor,,cell membranes,1.48 µM
NNC(COCc1ccccc1)c1nnnn1CCc1ccc(O)cc1 (stereo not drawn),"Endothiapepsin (EAPA, Cryphonectria parasitica, UniProt P11838)",enzyme activity,inhibitor,fluorescence,,89.3 µM
c1cncc(-c2cccc(Nc3nccc(NC4CCCCC4)n3)c2)c1,FLT3,enzyme activity,inhibitor,,,0.032 µM
CC/C=C\C/C=C\C/C=C\C/C=C\C/C=C\CCCC(=O)O,"DNA topoisomerase 2-alpha (TOP2A, Homo sapiens, UniProt P11388)",enzyme activity,inhibitor,,,10 µM
O=[N+]([O-])c1ccc(-c2cs/c(=N/N=C\c3c[nH]c4ccccc34)n2Cc2ccccc2)cc1,Aldo-keto reductase family 1 member B1,enzyme activity,inhibitor,absorbance,,1.52 µM
O=C(O)c1ccnc2c(O)cccc12,"Gamma-butyrobetaine dioxygenase (BBOX1, Homo sapiens, UniProt O75936)",enzyme activity,inhibitor,,,111 µM
Cc1ccc(C(=O)Nc2ccc(Oc3cc4cnn(C)c4cc3-c3cn[nH]c3)c(F)c2)c(=O)n1-c1ccc(F)cc1,"Tyrosine-protein kinase receptor Tie-1 (TIE1, Homo sapiens, UniProt P35590)",enzyme activity in cells,inhibitor,,,> 1 µM
CN(CCCCNC(=O)c1cc2ccccc2[nH]1)[C@@H]1Cc2cccc3[nH]c(=O)n(c23)C1,HTR2C,ligand displacement,,radioligand,,3.08 µM
COc1ccc2c(Oc3ccc4c(C(=O)Nc5ccccc5N)cccc4c3)ccnc2c1,"Aurora kinase C (AURKC, Homo sapiens, UniProt Q9UQB9)",enzyme activity,inhibitor,,,> 0.5 µM
COc1cc(OC)c(C(=O)CCCCN2CCC3(CC2)NC(=O)NC3=O)cc1NS(=O)(=O)c1ccc(C(F)(F)F)cc1,HTR2C,ligand displacement,,radioligand,,0.003 µM
O=C(Nc1ccc(Cl)cc1)N1CCC(n2c(=O)[nH]c3c(Br)cccc32)CC1,"Formamidopyrimidine-DNA glycosylase (Escherichia coli, UniProt P05523)",enzyme activity,inhibitor,,,> 100 µM
CC(=N/N=c1\scc(-c2ccc(Br)cc2)n1-c1ccccc1C)C12CC3CC(CC(C3)C1)C2,Aldo-keto reductase family 1 member B1,enzyme activity,inhibitor,absorbance,,10.2 µM
C[C@H]1OC(=O)/C=C/C(=O)[C@@H](OC(=O)CCC(=O)O)CCCCCCCC[C@H]1O,"Stromelysin-1 (MMP3, Homo sapiens, UniProt P08254)",enzyme activity,inhibitor,,,10 µM
O=C1NCCc2[nH]c(-c3cccnc3)cc21,"Casein kinase I isoform delta (CSNK1D, Homo sapiens, UniProt P48730)",enzyme activity,inhibitor,,,> 100 µM
c1ccc(-c2ccccc2Nc2nccc(NC3CCCCC3)n2)cc1,FLT3,enzyme activity,inhibitor,,,> 13 µM
CC(=N/N=c1\scc(-c2ccc(Br)cc2)n1-c1c(C)cccc1C)C12CC3CC(CC(C3)C1)C2,Aldo-keto reductase family 1 member B1,enzyme activity,inhibitor,absorbance,,4.21 µM
CC(C)(C)n1nc(-c2ccc3nc(OC4CC4)ccc3c2)c(C(N)=O)c1N,CAMK2A,cell-free assay,inhibitor,,,> 10 µM
O=[N+]([O-])c1ccc(-c2nc3ccccc3n2Cc2ccccc2)cc1,DHFR,enzyme activity,inhibitor,,,12.3 µM
CC1Cc2ccccc2N1C(=O)NCCCCN(C)[C@@H]1Cc2cccc3[nH]c(=O)n(c23)C1 (mixture of isomers),HTR2C,ligand displacement,,radioligand,,> 10 µM
Cc1ccc2nc(-c3ccc([N+](=O)[O-])cc3)n(Cc3ccccc3)c2c1,DHFR,enzyme activity,inhibitor,,,6.78 µM
CC(=N/N=c1\scc(-c2ccc(Br)cc2)n1-c1ccccc1)C12CC3CC(CC(C3)C1)C2,Aldo-keto reductase family 1 member B1,enzyme activity,inhibitor,absorbance,,4.4 µM
CCCOc1ccc(Nc2cc(C)nc3ccc(Cl)cc23)cc1,"Cell division protein FtsZ (Mycobacterium tuberculosis, UniProt P9WN95)",tubulin polymerisation,inhibitor,,,22.7 µM
CONc1ccnc(Nc2cccc(-c3cccnc3)c2)n1,FLT3,enzyme activity,inhibitor,,,> 34 µM
CC(=N/N=c1\scc(-c2ccc(Cl)cc2)n1-c1c(C)cccc1C)C12CC3CC(CC(C3)C1)C2,Aldo-keto reductase family 1 member B1,enzyme activity,inhibitor,absorbance,,3.51 µM
COc1cccc(-c2cccc(Nc3nccc(NC4CCCCC4)n3)c2)c1,FLT3,enzyme activity,inhibitor,,,24.5 µM
O=C(O)c1ccc2nc(-c3ccc(OCc4ccccc4COc4ccc(-c5nc6ccc(C(=O)O)cc6[nH]5)cc4)cc3)[nH]c2c1,DHFR,enzyme activity,inhibitor,,,> 250 µM
CC(C)(C(=O)O)C1=C/C(=C\c2ccc(-c3ccccc3)cc2)c2ccc(F)cc21,"Prostaglandin G/H synthase 1 (PTGS1, Homo sapiens, UniProt P23219)",enzyme activity in cells,inhibitor,,,1.3 µM
COC(=O)c1cccc(Nc2nccc(NC3CCCCC3)n2)c1,FLT3,enzyme activity,inhibitor,,,0.978 µM
O=C(Oc1nsnc1N1CCC2CCCCC2C1)N1CCCCC1 (stereo not drawn),FAAH,enzyme activity,inhibitor,,cell membranes,0.031 µM
CC(C)(C)n1nc(-c2cnc3cc(OC4CC4)ccc3c2)c(C(N)=O)c1N,CAMK2A,cell-free assay,inhibitor,,,> 10 µM
CC(=N/N=c1\scc(-c2ccc(Cl)cc2)n1Cc1ccccc1)C12CC3CC(CC(C3)C1)C2,Aldo-keto reductase family 1 member B1,enzyme activity,inhibitor,absorbance,,2.18 µM
CNc1ccnc(Nc2cccc(-c3cccnc3)c2)n1,FLT3,enzyme activity,inhibitor,,,0.204 µM
CN1CCN(c2ccc(Nc3ncc4cc(C#N)c(=O)n(C5CCCC5)c4n3)cc2)CC1,"Testis-specific serine/threonine-protein kinase 1 (TSSK1B, Homo sapiens, UniProt Q9BXA7)",enzyme activity,inhibitor,,,0.116 µM
Cc1cnc(-c2ccc(-c3ccc(NC(=O)Nc4c(F)cc(F)cc4F)cc3F)c3c2C(=O)NC3)[nH]1,"Aurora kinase A (AURKA, Homo sapiens, UniProt O14965)",enzyme activity,inhibitor,,,0.00038 µM
CN(C)CC#Cc1ccc2[nH]c3c(c2c1)-c1nc(N)ncc1CCC3,"Serine/threonine-protein kinase ULK3 (ULK3, Homo sapiens, UniProt Q6PHR2)",enzyme activity,inhibitor,radiometric,,> 10 µM
N#Cc1ccc(Cn2ccc3c4c(N)nc(N)nc4ccc32)cc1,DHFR,enzyme activity,inhibitor,,,0.0068 µM
c1cc(Nc2nccc(NC3CCCCC3)n2)cc(-n2ccnc2)c1,FLT3,enzyme activity,inhibitor,,,0.016 µM
CC1=C(/C=C/C(C)=C/C=C/C(C)=C/C=O)C(C)(C)CCC1,"Prothrombin (F2, Bos taurus, UniProt P00735)",enzyme activity,inhibitor,fluorescence,,74 µg/mL
